Results from ChEMBL document CHEMBL1127302 (J Med Chem, 1994).

Key:
[1] = target: Neuronal acetylcholine receptor (Rattus norvegicus) (UniProt P04757+P09483+P12389+P12390+P12392+P43144+Q9JLB5+P12391+P43143+P20420+Q05941); experiment: In vitro neuronal nAChRs evoked [3H]dopamine release was determined in rat striatal slices at concentration of 10e-6 M; assay type: functional
[2] = target: Neuronal acetylcholine receptor; experiment: In vitro binding affinity to neuronal nAChRs was determined by measuring the displacement of [3H]cytisine in rat brain; assay type: tissue-based
How it was run: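 Whole rat brain membrane preparation; displacement of [3H]cytisine from neuronal nAChRs. Binding normalised to equilibrium dissociation constants (Ki). Values are means ± SEM.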

Row | SMILES | Dopamine release [1] [%] | Ki [2] [nM]
1 | CN1CCC[C@@H]1c1cccnc1 | 114 | 
2 | Cc1cc([C@@H]2CCCN2)sn1 | 56 | 228
3 | CN1CCC[C@@H]1c1cc(-c2ccccc2)no1 |  | 788
4 | Cc1cc([C@H]2CCCN2)sn1 | 61 | 51
5 | COCc1cc([C@H]2CCCN2C)on1 | 51 | 21.9
6 | Cc1cc([C@@H]2CCCN2C)on1 | 85 | 
7 | CCCc1cc([C@H]2CCCN2C)on1 | 45 | 14
8 | c1ccc(-c2cc([C@H]3CCCN3)on2)cc1 |  | > 10000
9 | CCN1CCC[C@@H]1c1cc(C)no1 | 64 | 34.3
10 | Cc1cc([C@H]2CCCN2)on1 | 43 | 333
11 | Cc1cc([C@@H]2CCCN2)on1 | 111 | 7.4
12 | CN1CCC[C@H]1c1cccnc1 | 126 | 
13 | Cc1cc([C@H]2CCCN2C)sn1 | 41 | 
14 | CCCc1cc([C@H]2CCCN2)on1 |  | > 10000
15 | c1cncc([C@@H]2CCCN2)c1 | 155 | 
16 | CN1CCC[C@@H]1c1cc(C(F)(F)F)no1 | 92 | 6.1
17 | CCc1cc([C@H]2CCCN2C)on1 | 78 | 7.6
18 | CCOC(=O)c1cc([C@H]2CCCN2C)on1 |  | 890
19 | Cc1cc([C@H]2CCCN2C)no1 |  | 1330
20 | CCCCc1cc([C@H]2CCCN2C)on1 | 38 | 24.2
21 | c1cncc([C@H]2CCCN2)c1 | 93 | 
22 | CCc1cc([C@@H]2CCCN2)on1 | 79 | 11.7
23 | CCc1cc([C@@H]2CCCN2C)on1 | 46 | 
24 | CCc1cc([C@H]2CCCN2)on1 | 30 | 552
25 | CCCCc1cc([C@H]2CCCN2)on1 |  | 5000
26 | CN1CCC[C@@H]1c1cc(Cc2ccccc2)no1 | 30 | 7.4
27 | Cc1cc([C@H]2CCCN2C)on1 | 95 | 
28 | Cc1cc([C@@H]2CCCN2C)sn1 | 22 | 
29 | CN1CCC[C@@H]1c1cc(CO)no1 | 41 | 126
